# High-throughput results (PubChem)
# Myeloid diff 2: myeloid differentiation induction; calls only at 10 µM; ER-HoxA9 myeloid progenitors, lysozyme-GFP differentiation, flow cytometry; hit rate 1% among 360,000;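 active means normalized GFP-positive differentiation at or above the plate's own cutoff, the solvent-only control mean plus 3 SD; inconclusive means no clear call, values can overlap the other calls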;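 further: cells exposed to compound for four days before flow analysis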
# Casp6 inh: blocks human caspase-6 cleavage activity | hit rate 0.53% among 350,000 | inhibition, % at 12.5 µM | purified caspase-6, Z-VEID-R110 cleavage fluorescence;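 active means mean inhibition across replicates at least about 35%, with every replicate also reaching that limit, limit read from the data; inconclusive means only one of the two criteria met; inactive means neither criterion met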;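 further: 0% = median of neutral control wells and 100% = no fluorescence left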
# Target sequence (P55212 24-179 limits assumed): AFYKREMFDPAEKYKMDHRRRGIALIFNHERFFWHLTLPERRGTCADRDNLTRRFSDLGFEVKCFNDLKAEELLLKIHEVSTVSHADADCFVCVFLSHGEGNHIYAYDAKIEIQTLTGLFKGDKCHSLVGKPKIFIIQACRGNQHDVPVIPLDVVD
# Target sequence (P55212 194-293 limits assumed): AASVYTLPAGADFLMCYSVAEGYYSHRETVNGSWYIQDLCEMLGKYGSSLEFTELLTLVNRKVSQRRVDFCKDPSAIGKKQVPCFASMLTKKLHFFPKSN
# T cell HTS: modulates CD8 T cell binding to vesicles | hit rate 0.068% among 330,000 | 2C CD8+ T cell-vesicle binding, flow cytometry; active compounds read low | response (vesicle binding), % at 7 µM;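 active means response, share of CD8 T cells binding vesicles, and their 90th percentile fluorescence all below set limits, cut at about 80% in these data, passing the limit was not always enough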;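 further: values below 100% mean blocked vesicle binding to the CD8+ T cells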
#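 Material: 2C TCR transgenic mouse naive CD8+ T cells, MACS-purified. Also added: QL9-charged Drosophila Ld/ICAM-1/B7-1 vesicles. Timing: binding 1.5 h at 37 °C. Measured by: high-throughput flow cytometry with anti-B7-1 and anti-CD8 staining. Read-out: percent CD8+ FL2 mean versus row control. Controls: Unloaded micro-vesicles (low), QL9 vesicles with 0.7% DMSO (high).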
# Vif inh: inhibitors of HIV Vif; HEK293T cells, Vif self-association by quenched fluorescence, imaging, 24 h; AID 602346; inhibition, % at 7.49 µM; hit rate 0.35% among 340,000; in the data active means inhibition above about 50%, passing the limit was not always enough; inconclusive means no clear call, values can overlap the other calls; inactive means below about 31%
# Active calls of the source: *; i = inactive; ? = inconclusive; . = no result given; + = active, no number. A selection: hits, their analogues and other compounds. The true share with any hit is near 1.4%.
SMILES,Myeloid diff 2,Casp6 inh,T cell HTS,Vif inh
Cc1ccccc1S(=O)(=O)N1[C@@H]2CNC[C@H]1[C@@H]2c1ccc(-c2ccc(C#N)cc2)cc1,.,40*,.,.
O=C(C[C@H]1C[C@@H]2c3cc(NS(=O)(=O)c4ccc(F)cc4)ccc3O[C@@H]2[C@@H](CO)O1)NCc1ccc(-c2ccccc2)cc1,.,-1,.,.
O=C1Cc2cccc(=O)c(O)c2C(=O)O1,i,38*,.,-6
COc1cccc(Oc2ccc(N)cn2)c1,i,.,477,7
NNC(=O)c1oc2nc(-c3cccs3)cc(-c3ccco3)c2c1N,+,3,144,-5
COc1ccc(N(CC(=O)Nc2nc3ccc(C)cc3s2)S(=O)(=O)c2c(C)nn(C)c2C)cc1,+,1,455,2
CNC(=O)c1c(NC(=O)c2ccc(S(=O)(=O)N(C)c3ccccc3)cc2)sc2c1CCN(C(C)C)C2,.,-2,245,.
Cc1cccc(-c2sc(Nc3ccccc3)n[n+]2-c2ccc(F)cc2)c1,i,-3,186,3
COCC(=O)N1CC2(C1)[C@@H](c1ccc(-c3ccccc3)cc1)[C@H](CO)N2C(C)=O,.,3,.,.
CC(C)(C)n1nnnc1C(c1cccs1)N(Cc1ccccc1)Cc1cccnc1 (configuration not stated),i,.,265,-18
CCOC(=O)/C(C#N)=C/C=C1\C=Cc2ccccc2N1CC,+,-9,324,-3
CCSC1=C(C#N)C(c2ccc(OC)c(OC)c2)CC(=O)N1 (configuration not stated),i,.,209,31
O=C(C[C@H]1CC[C@@H](NC(=O)C2CC2)[C@H](CO)O1)NC1CCC1,.,0,.,.
CS(=O)(=O)N1N=C(c2ccc(Br)cc2)CC1c1ccc2c(c1)OCO2 (configuration not stated),+,.,537,-3
CCN(CC)C(=O)CN1C(=O)c2cccc3cccc1c23,i,2,157,-4
CCN(CC)S(=O)(=O)c1ccc(N2CCCCC2)c(NC(=O)/C(C#N)=C/c2ccc(OC)cc2)c1,+,.,231,2
O=C1CC(/C=C/c2ccccn2)=Nc2ccccc2N1,i,3,122,6
COc1cc(/C=C2/C(=N)N3C=CSC3=NC2=O)ccc1OCCOc1ccc(NC(C)=O)cc1,i,-2,231,61*
N=C1C(c2ccccc2)=C(O)CN1NC(=O)c1ccc(Cl)cc1,i,0,i,-7
CC1(C)Cc2nc3sc4c(OCc5ccccc5)ncnc4c3cc2CO1,i,.,483,-3
NC(=O)c1ccsc1NC(=O)c1ccc(S(=O)(=O)N2CCCc3ccccc32)cc1,i,1,803,-33
COC(=O)c1nn(-c2ccccc2)c(-c2ccccc2)c1C(=O)c1ccccc1,i,.,338,50*
CCC(CO)Oc1cc(NC(=O)c2ccc(F)cc2)c2ncn(C(C)C)c2c1 (configuration not stated),i,-1,371,-7
COc1ccc(C(=O)/C=C/c2ccc(OCc3ccccc3)cc2)cc1CSCC(=O)O,i,44*,172,2
COc1cc(NC(=O)c2cccc(C)c2)ccc1NC(=O)c1cc2ccccc2o1,i,.,217,11
SMILES,Myeloid diff 2,Casp6 inh,T cell HTS,Vif inh
CNc1ccc(C(=O)N2CCN(S(=O)(=O)c3ccc4c(c3)OCCCO4)CC2)cc1[N+](=O)[O-],+,6,0,-4
CN(C)c1cc[n+](CC(=O)c2cccs2)cc1,+,-6,424,1
CCN1CCc2c(sc(NC(=S)NC(=O)c3ccc(Cl)cc3)c2C(N)=O)C1,+,-2,570,51*
C[n+]1cccc2c(Br)ccc([O-])c21,i,53*,296,13
COc1ccc(NC(=O)Nc2cccc3c2O[C@H](CN(C)S(=O)(=O)c2ccccc2)[C@@H](C)CN([C@@H](C)CO)C3=O)cc1,.,0,.,.
O=C(OC1CCOC1=O)c1ccc(Cl)c(S(=O)(=O)N2CCOCC2)c1 (configuration not stated),i,40*,265,-4
COC(=O)/C=C/c1c(C)nc(NCc2ccccc2)nc1Cl,+,0,270,-8
c1ccc(-n2c(-c3cccs3)nc3nc4ccccc4nc32)cc1,i,-1,312,-6
CC(=O)c1c(C)[nH]c(C(=O)OCC(=O)Nc2cc(C(F)(F)F)ccc2N2CCOCC2)c1C,+,.,224,-14
CC(C)N1CCc2c(sc(NC(=O)c3ccc(S(=O)(=O)N4CCc5ccccc54)cc3)c2C(N)=O)C1,+,.,312,i
Cc1ccc(S(=O)(=O)N2C[C@H]3C(=O)C[C@@H](c4ccccc4)N(S(=O)(=O)c4ccc(C)cc4)[C@H]3C[C@H]2c2cccc(Cl)c2)cc1,+,-4,.,.
C[C@H](CO)N1C[C@H](C)[C@H](CN(C)S(C)(=O)=O)OCCCC[C@H](C)Oc2ccc(N(C)C)cc2C1=O,.,-1,.,.
CN(C)CCNC(=O)c1sc2nc(-c3ccccc3)cc(C(F)(F)F)c2c1N,+,-29,166,-4
CC1(C)CC(N2CCCCC2)=CC(=[N+]2CCCCC2)C1,+,-1,187,-5
C[C@@H]1CN([C@@H](C)CO)C(=O)c2cc(C#CCN(C)C)cnc2O[C@H]1CN(C)C(=O)c1cccnc1,.,-2,.,.
COc1cc(-c2cnc3c(NC=O)cc(-c4ccccc4)cn23)cc(OC)c1OC,i,0,.,74*
CN1/C(=C\C(=S)NC(=O)c2cccc(Br)c2)C(C)(C)c2ccccc21,+,2,455,0
COCC(=O)Nc1ccc2c(c1)C(=O)N(C)C[C@@H](OC)[C@H](C)CN(Cc1ccncc1)[C@@H](C)CO2,.,-1,.,.
COc1ccc(C)cc1NC(=O)c1nnn(Cc2cccc(C(F)(F)F)c2)c1N,+,1,219,-5
CN1CCN(C(=O)C[C@H]2CC[C@@H]3[C@H](COC[C@H](O)CN3Cc3ccc4c(c3)OCO4)O2)CC1,.,1,.,.
O=C(N/N=C/c1cccc2ccccc12)c1n[nH]c2c1CCCC2,+,3,67,8
O=C(N[C@@H]1CC[C@H](CCNC(=O)C2CCC2)O[C@@H]1CO)c1ccccn1,.,-2,.,.
O=C(CSc1nnc(-c2ccccc2O)o1)Oc1ccc(OCc2ccccc2)cc1,+,.,584,18
c1ccc(-c2ccc(OCCCn3cncn3)cc2)cc1,i,.,156,-2
CCCn1c(=N)n(CC(O)COc2ccc(C)cc2)c2ccccc21 (configuration not stated),i,1,152,7
SMILES,Myeloid diff 2,Casp6 inh,T cell HTS,Vif inh
CN1CCN(NC(=O)Nc2ccc(F)cc2)CC1,i,48*,333,12
O=C1Cc2ccccc2C(=O)N1c1cccc(Cl)c1,i,35*,194,25
O=C(O)CCCCn1c(SCc2ccccc2Cl)nc2ccsc2c1=O,i,1,.,59*
O=C(CSc1ncccn1)NC(=O)Nc1ccc2c(c1)OCCO2,i,-3,566,60*
COc1cc(/C=C/C(=O)OCC(=O)N2CCCc3ccccc32)ccc1O,i,1,678,68*
O=C(O)/C=C/C(=O)Nc1ccc(C2(c3ccc(NC(=O)/C=C/C(=O)O)cc3)c3ccccc3-c3ccccc32)cc1,i,47*,297,-1
